# TCR-CD3 inh: human TCR-CD3 binding inhibition | TAMRA-labeled TCR probe fluorescence, biochemical | inhibition, % at 9.4 µM | 360,000 tested, 0.37% active;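 also: recombinant mutant TCR 2C K166C tagged with TAMRA read by polarization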
# DDE Tn6 FP inh: inhibitors of Tn6 peptide binding to human fibrin DD(E) | P02675 | Fibrin DD(E) TRITC-Tn6 fluorescence polarization displacement | inhibition, % at 8.3 µM | 370,000 tested, 0.21% active;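 active = inhibition above a per-campaign cutoff: mean of compounds within control limits plus 3 SD, cut at about 15% in these data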
# HTRA1 inhibitor: blocks human HTRA1 serine peptidase | Q92743 | recombinant HTRA1, FP-rhodamine activity-based probe, fluorescence polarization | inhibition, % at 5.96 µM | 340,000 tested, 0.5% active; in the data active = inhibition above about 36%
# Tn7 DDE FP: inhibitors of Tn7 peptide binding to human fibrin DD(E); P02675; FP displacement of FITC-Tn7 peptide from fibrin DD(E); 0% = median of compound wells per plate; inhibition, % at 8.3 µM; 370,000 tested, 0.13% active; AID 720508;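 active = inhibition above the mean of compounds falling within the control limits plus 3 SD of them, cut at about 14% in these data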
#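 Measure: % inhibition scaled between sample-field median and high-control FP; Test system: human fibrin DD(E); Quantity: 2 µM final DD(E) protein; Doses: one dose, 8.3 µM nominal; Schedule: compound with protein 10 min, then 3 h after probe, room temperature; Detection: fluorescence polarization; Medium: Tris buffer with calcium and detergent, pH 7.8.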
# mABHD4 FP: inhibits mouse alpha/beta hydrolase domain 4. 370,000 tested, 0.54% active. AID 720543. purified mABHD4, FP-Rh probe fluorescence polarization. inhibition, % at 8.92 µM. Q8VD66;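 active = inhibition exceeding the mean over every tested compound plus 3 SD, cut at about 30% in these data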
# Target sequence (Q8VD66 whole entry, looked up, the tested form may be a part): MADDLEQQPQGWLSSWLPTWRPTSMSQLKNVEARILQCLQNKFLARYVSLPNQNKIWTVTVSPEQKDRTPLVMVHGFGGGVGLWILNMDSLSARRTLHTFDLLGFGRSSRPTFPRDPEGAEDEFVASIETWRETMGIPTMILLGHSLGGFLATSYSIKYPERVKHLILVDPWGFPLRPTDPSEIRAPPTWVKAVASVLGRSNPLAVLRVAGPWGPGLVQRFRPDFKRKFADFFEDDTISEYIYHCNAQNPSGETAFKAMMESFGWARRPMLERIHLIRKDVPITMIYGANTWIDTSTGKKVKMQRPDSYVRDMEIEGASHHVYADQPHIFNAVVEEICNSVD
#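 Test system: mABHD4 protein; Read-out basis: % inhibition; Incubation: 45 min + 60 min at 25 °C; Repeats: single replicate; Technique: fluorescence polarization with parallel and perpendicular emission, 525/598 nm; Compound: 8.92 µM, single dose; Benchmarks: full inhibition S159A mutant plus DMSO, zero as sample-well median.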
# BSA probe FL: interferes with TAMRA-BSA probe, flagging TCR-CD3 hits; shares compounds with TCR-CD3 inh; TAMRA-labeled BSA probe fluorescence counterscreen; inhibition, % at 9.4 µM; 1,200 tested, 10% active; in the data active = inhibition above about 23%
# TCR-CD3 conf: TCR-CD3 interaction inhibition, confirmation; shares compounds with TCR-CD3 inh; TAMRA-labeled TCR probe fluorescence binding assay; inhibition, % at 9.4 µM; 1,200 tested, 48% active; AID 652036
# Hits are given with their value; n = inactive; x = not tested or not shown. An excerpt weighted towards active compounds, which were near 1.3% of everything screened. Rule as the data show it, unless noted: active = inhibition above about 19%; inactive = the rest.
SMILES,TCR-CD3 inh,DDE Tn6 FP inh,HTRA1 inhibitor,Tn7 DDE FP,mABHD4 FP,BSA probe FL,TCR-CD3 conf
COC(=O)Nc1ccc(S(=O)(=O)NNC(=O)c2c(O)c3ccccc3[nH]c2=O)cc1,23.6,n,n,n,n,n,25.9
Cc1cc(N2CCOCC2)nc(N2CCOCC2)c1C#N,n,n,n,n,n,x,x
Cc1ccc(NC(=O)COC(=O)c2csc3c2CCC(C)C3)cc1S(=O)(=O)N1CCCCC1 (stereo unspecified),19,n,n,n,n,n,n
O=C(OCC(=O)N1CCc2ccccc21)c1c2c(nc3ccccc13)CCCC2,44,n,n,n,n,n,n
NC(=O)[C@@H]1CC2(CC(c3cccc(NC(=O)CC(c4ccccc4)c4ccccc4)c3)=NO2)CN1C(=O)COc1ccc(Cl)cc1 (stereo partly specified),32,n,n,n,n,n,31
COc1cccc(/C=C2/C(=O)NN(c3ccc(F)cc3)C2=O)c1,n,n,n,n,n,x,x
CCN1CC=C2C(C#N)=C(N)C(C#N)(C#N)[C@H](c3cccc(OC)c3OC)[C@H]2C1,n,n,n,n,n,x,x
CC(=O)c1cc(-c2ccc(F)cc2)n(CCC(=O)NC(C)(C)C)c1C,20,n,n,n,n,n,n
COc1ccc(COc2cc(-c3cccc(OC)c3)nc3ccc(NC(=O)c4cccnc4)cc23)cc1,38,n,n,n,n,n,23
COc1ccccc1NS(=O)(=O)c1cc(NC(=O)c2ccc(Cl)nc2)ccc1Cl,23,n,n,n,n,n,n
Cc1c(NC2=CC(=O)CC(C)(C)C2)c(=O)n(-c2ccccc2)n1C,n,n,n,n,n,x,x
CSc1ccc(CN(C)C(=O)c2ccc(S(=O)(=O)Nc3ccccc3)cc2)cc1,n,n,n,n,n,x,x
O=C(NNC(=O)c1c(O)c2ccccc2[nH]c1=O)c1ccccc1,41.0,n,n,n,n,n,22.4
O=c1cc(C(F)(F)F)[nH]c2ccc(OC(F)(F)F)cc12,n,n,x,n,n,x,x
O=C(NNC(=O)c1nn(-c2ccc(F)cc2)ccc1=O)Nc1cccc(Cl)c1,34,n,x,n,n,n,26
NC(=O)[C@H]1CC2(CC(c3cccc(NC(=O)COc4ccc(Cl)cc4)c3)=NO2)CN1C(=O)CC(c1ccccc1)c1ccccc1 (stereo partly specified),54,n,n,n,n,n,30
O=S(=O)(c1ccc(SCc2ccc(Cl)cc2)nc1)N1CCCC1,n,n,n,n,n,x,x
CCN(C)c1ccc(/C=N\n2nnnc2N)cc1,n,n,n,n,n,x,x
CC(CN1CCC(O)CC1)c1ccccc1 (stereo unspecified),n,n,n,n,n,x,x
Cc1cc(F)ccc1S(=O)(=O)N1CCCOC1CNC(=O)C(=O)NCCc1ccccc1 (stereo unspecified),n,n,n,n,n,x,x
Cc1cc2oc(=O)cc(-c3cc4ccccc4o3)c2cc1O,n,n,n,n,n,x,x
Cc1ccc(C(=O)OCN2C(=O)c3ccccc3C2=O)c(O)c1,n,n,n,n,n,x,x
O=C1NN(c2ccc(Br)cc2)C(=O)/C1=C\c1ccc(O)cc1O,n,n,n,n,n,x,x
CNc1cncc(-c2cnn(CC(C)C)c2)n1,n,n,x,n,n,x,x
COc1cccc(/C=N/NC(=O)C(=O)N/N=C/c2cccc(OC)c2O)c1O,21,n,x,n,n,n,n
SMILES,TCR-CD3 inh,DDE Tn6 FP inh,HTRA1 inhibitor,Tn7 DDE FP,mABHD4 FP,BSA probe FL,TCR-CD3 conf
Cc1ccc(S(=O)(=O)N2CN(Cc3ccco3)c3nc4ccccc4nc32)cc1,n,n,n,n,n,x,x
Nc1c(/C=C2/C=CC(=O)C(O)=C2)c(=O)nc2sc(CC(=O)N3CCCCC3)nn12,26,n,n,n,n,n,42
Cc1ccc(NC(=O)C(C)OC(=O)c2ccc(NC(=O)CC#N)cc2)cc1S(=O)(=O)N1CCOCC1 (stereo unspecified),27,n,n,n,n,n,n
NC(=O)CC1Nc2cccc3cccc(c23)NC1=O (stereo unspecified),n,n,n,n,n,x,x
CCCC(=O)NNC(=O)c1c(O)c2ccccc2[nH]c1=O,33.9,n,n,n,n,n,28.3
CCOc1ccc(CNS(=O)(=O)c2ccc(-c3ccc(=O)[nH]n3)o2)cc1OC,n,n,n,n,n,x,x
COC(=O)[C@]12C[C@H](CC(=O)NCc3cccc(C(F)(F)F)c3)C(=O)N(CCc3ccc(OC)c(OC)c3)C1=C[C@H](COCc1ccccc1)O[C@@H]2C,x,n,x,n,n,x,x
CC(C)OCCCN(C)C1CCN(S(=O)(=O)c2ccc(-c3ccc(=O)[nH]n3)s2)CC1,n,n,n,n,n,x,x
CCOC(=O)/C=c1\s/c(=C\c2ccc(-c3ccccc3)cc2)c(=O)n1CC(=O)NCc1ccc2c(c1)OCO2,n,n,n,n,n,x,x
COc1ccc(CN(C2CCCC2)S(=O)(=O)c2ccc(-n3cnnn3)cc2)cc1OC,82.3,n,n,n,n,n,n
O=C1C(=O)N(Cc2cccnc2)C(c2cccc([N+](=O)[O-])c2)/C1=C(\O)c1ccc2c(c1)OCCO2 (stereo unspecified),n,n,n,n,n,x,x
Cc1c(C(=O)NCC2COc3ccccc3O2)oc2ccc(S(=O)(=O)N(C)C3CCCCC3)cc12 (stereo unspecified),n,n,n,n,n,x,x
O=C(Nc1cccc(S(=O)(=O)NC2=NCCC2)c1)c1cc(-c2ccco2)nc2ccccc12,23,n,n,n,n,n,32
CCOc1ccc(NC(=O)NNC(=O)c2ccc3ccccc3c2O)cc1,32,n,n,n,n,n,23
COc1ccc(C(=O)NC(=S)NNC(=O)c2ccc(O)cc2)cc1[N+](=O)[O-],28,n,n,n,n,n,28
COc1ccc(NC(=O)NNC(=O)c2ccc3ccccc3c2O)c(OC)c1,42,n,n,n,n,n,31
COc1ccc(C(=O)NC(=S)NNC(=O)c2ccco2)cc1,n,n,n,n,n,x,x
CCOC(=O)c1cnc(Cc2ccccc2)[nH]c1=O,33,n,n,n,n,n,n
COc1cc(C2Nc3c(F)cccc3C3C=CCC32)cc(Br)c1OC (stereo unspecified),n,n,n,n,n,x,x
Cc1ncc(CO)c(/C=N/NC(=O)c2cc3c(s2)CCCC3)c1O,38,n,n,n,n,n,27
CNC(=S)NNC(=O)c1cccn(Cc2ccc(Cl)c(Cl)c2)c1=O,22,n,n,n,n,n,27
CC(C)NC(=O)NNC(=O)c1nn(-c2ccc(F)cc2)ccc1=O,20,n,n,n,n,n,n
CS(=O)(=O)N(Cc1ccc(C(=O)NN=C2CCCCCC2)cc1)c1ccccc1,33,n,n,n,n,n,n

# Screening data as filed in PubChem BioAssay.
